From ChEMBL document CHEMBL1122844, “Novel nonnarcotic analgesics with an improved therapeutic ratio. Structure-activity relationships of 8-(methylthio)- and 8-(acylthio)-1,2,3,4,5,6-hexahydro-2,6-methano-3-benzazocines” (J Med Chem, 1985) come the findings set out here.

In assay [1] the test system is Mus musculus. Nature of the assay: Effective dose required to produce analgesic action in mice after peroral administration. It is filed as functional. The following applies: po. In a few lines: (§1)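 Acetic acid writhing test in mice, 10 per group. Drug given sc or po; sc dosing simultaneous with ip 0.7% AcOH. Starting 15 min after AcOH, writhing observed for 5 min at 15-min intervals, four times in all. A mouse writhing more than once within 5 min counted as having no analgesic effect.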

Assay [2] is described as follows: Ratio of ED50 with/without Naloxone (0.2 mg/kg) after simultaneous injection of drug. It is filed as organism-based. The procedure, abridged:
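Mouse acetic acid writhing test (ip 0.7% AcOH, 10 mice/group, four 5-min observations at 15-min intervals; more than one writhe in 5 min = no analgesia). ED50 determined with drug alone and with naloxone 0.2 mg/kg injected simultaneously with the drug; value is ratio of ED50 with/without naloxone.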

Another assay deals with Opioid receptor (Rattus norvegicus, UniProt P33533+P34975+P33535). Nature of the assay: Inhibitory activity against opiate receptor in rat using [3H]naloxone as radioligand.
Assay [3] concerns Mus musculus. The assay can be described thus: Percent analgesic activity in mice after peroral administration at dose 10 mg/kg. It is filed as functional. The following applies: route oral. The procedure, abridged: as §1
Assay [4] relates to Mus musculus. The assay can be described thus: Percent analgesic activity in mice after subcutaneous administration; 20-30%. Format: functional. The procedure, abridged: as §1
The test system of assay [5] is Mus musculus. The assay can be described thus: Percent analgesic activity in mice after subcutaneous administration at dose 10 mg/kg. Format: functional. The procedure, abridged:
as §1

Assay [6] has as its system Mus musculus. The assay can be described thus: Percent analgesic activity in mice after peroral administration at dose 20 mg/kg. Format: functional. The settings on record: route oral. The procedure, abridged: as §1

`COc1ccc(C(=O)Sc2ccc3c(c2)[C@]2(C)CCN(CCc4ccccc4)C(C3)[C@@H]2C)cc1`: the ED50 in the assay on Mus musculus [1] came out at 5.3 mg/kg. On the same count and under the same terms, the result for `CC(=O)Sc1ccc2c(c1)[C@]1(C)CCN(C)C(C2)[C@@H]1C` reads 4.5 mg/kg.

In the case of `C[C@H]1C2Cc3ccc(OC(=O)c4ccccc4)cc3[C@]1(C)CCN2C`, in assay [2], the Ratio came to 6.4. This compound came in with an ED50 with Mus musculus [1] of 1.7 mg/kg. The same compound yielded an IC50 at Opioid receptor of 107 nM. For the compound `CCC(=O)Sc1ccc2c(c1)[C@]1(C)CCN(CCc3ccccc3)C(C2)[C@@H]1C`, in the assay on Mus musculus [1], the ED50 was found to be 7 mg/kg.

As for `CC(C)=CCN1CC[C@@]2(C)c3cc(SC(=O)C(C)(C)C)ccc3CC1[C@@H]2C`, in the assay on Mus musculus [3], the Analgesic activity amounted to 50%. `CC(C)=CCN1CC[C@@]2(C)c3cc(O)ccc3C[C@@H]1[C@@H]2C` had an ED50 in the assay with Mus musculus [1] of 0.36 mg/kg. Same read-out and setting: the result for `CC(C)=CCN1CC[C@@]2(C)c3cc(SC(=O)c4ccccc4)ccc3C[C@@H]1[C@@H]2C` reads 0.74 mg/kg; that for `CC(C)=CCN1CC[C@@]2(C)c3cc(OC(=O)c4ccccc4)ccc3CC1[C@@H]2C`, 2.6 mg/kg. The same measure, in the same setting: the result for `C[C@H]1C2Cc3ccc(SC(=O)c4ccc(Cl)cc4)cc3[C@]1(C)CCN2C` reads 2.8 mg/kg; that for `CN1CC[C@]23c4c5ccc(O)c4O[C@H]2[C@@H](O)C=C[C@H]3[C@H]1C5` [MORPHINE], 0.52 mg/kg. Take `C[C@H]1C2Cc3ccc(O)cc3[C@@]1(C)CCN2CCc1ccccc1`: in the assay on Mus musculus [1], it took a dose of 0.135 mg/kg to reach the 50% effect level (ED50). Same read-out and setting: the result for `C[C@H]1[C@H]2Cc3ccc(SC(=O)c4ccccc4)cc3[C@]1(C)CCN2C` reads 1 mg/kg. `C[C@H]1[C@@H]2Cc3ccc(O)cc3[C@]1(C)CCN2C` [METAZOCINE] came in with an Analgesic activity with Mus musculus [4] of 20%.

In the assay on Mus musculus [5], `C[C@H]1[C@@H]2Cc3ccc(SC(=O)c4ccccc4)cc3[C@]1(C)CCN2C` displayed an Analgesic activity of 30%. Regarding `C[C@H]1C2Cc3ccc(SC(=O)C(C)(C)C)cc3[C@]1(C)CCN2C`, it took a dose of 6.4 mg/kg to reach the 50% effect level in the assay with Mus musculus [1] (ED50). Compound `C[C@H]1C2Cc3ccc(SC(=O)c4ccc(Cl)cc4)cc3[C@]1(C)CCN2CCc1ccccc1` displayed an Analgesic activity with Mus musculus [6] of 40%.

`C[C@H]1C2Cc3ccc(SC(=O)c4ccccc4)cc3[C@]1(C)CCN2Cc1ccccc1` yielded an Analgesic activity in the assay on Mus musculus [6] of 30%. For `C[C@H]1C2Cc3ccc(O)cc3[C@]1(C)CCN2C`, the ED50 in the assay on Mus musculus [1] was 0.46 mg/kg. Compound `CCOC(=O)Sc1ccc2c(c1)[C@]1(C)CCN(CCc3ccccc3)C(C2)[C@@H]1C` returned an ED50 in the assay on Mus musculus [1] of 18.5 mg/kg. In the assay with Mus musculus [1], `CC(C)=CCN1CC[C@@]2(C)c3cc(SC(=O)c4ccc(Cl)cc4)ccc3CC1[C@@H]2C` had an ED50 of 6 mg/kg. Take `CC(C)=CCN1CC[C@@]2(C)c3cc(SC(=O)c4ccccc4)ccc3C[C@H]1[C@@H]2C`: the Analgesic activity with Mus musculus [5] turned out to be 20%.

`CC(C)=CCN1CC[C@@]2(C)c3cc(SC(=O)c4ccccc4)ccc3CC1[C@@H]2C` had an ED50 in the assay on Mus musculus [1] of 4 mg/kg. For `CC(C)=CCN1CC[C@]2(C)c3cc(O)ccc3C[C@H]1[C@H]2C` [(+)-PENTAZOCINE], the ED50 in the assay with Mus musculus [1] was determined as 1.6 mg/kg. In the assay on Mus musculus [5], this compound showed an Analgesic activity of 20%.

With `C[C@H]1C2Cc3ccc(SC(=O)C(C)(C)C)cc3[C@]1(C)CCN2CCc1ccccc1`, the ED50 in the assay with Mus musculus [1] turned out to be 5.2 mg/kg. In turn, `COc1ccc(C(=O)Sc2ccc3c(c2)[C@]2(C)CCN(C)C(C3)[C@@H]2C)cc1` returned an ED50 with Mus musculus [1] of 4.8 mg/kg. With `C[C@H]1C2Cc3ccc(SC(=O)c4ccccc4)cc3[C@]1(C)CCN2CCc1cccs1`, in the assay on Mus musculus [6], the Analgesic activity was determined as 40%. With `C[C@H]1[C@H]2Cc3ccc(O)cc3[C@@]1(C)CCN2C`, the ED50 with Mus musculus [1] was 0.27 mg/kg. In the assay with Mus musculus [1], `C[C@H]1C2Cc3ccc(SC(=O)c4ccccc4)cc3[C@]1(C)CCN2CCc1ccccc1` returned an ED50 of 1.7 mg/kg. Take `C[C@H]1C2Cc3ccc(O)cc3[C@]1(C)CCN2CCc1cccs1`: the 50% effect level in the assay with Mus musculus [1] (ED50) was put at a dose of 0.071 mg/kg. Regarding `COc1ccc(C(=O)Sc2ccc3c(c2)[C@]2(C)CCN(CC=C(C)C)C(C3)[C@@H]2C)cc1`, the 50% effect level in the assay on Mus musculus [1] (ED50) was put at a dose of 5.3 mg/kg. Turning to `C[C@H]1C2Cc3ccc(SC(=O)c4ccccc4)cc3[C@]1(C)CCN2C`, the Ratio in assay [2] is 1.7. The same compound showed an ED50 in the assay with Mus musculus [1] of 1.05 mg/kg. Besides, at Opioid receptor, the IC50 is 1530 nM.
